Reference: ChEMBL document CHEMBL1649165, “Activity profile in vitro of micafungin against Spanish clinical isolates of common and emerging species of yeasts and molds” (2009)
In brackets after ≈: the same amount, converted by molar mass. *1 amine or outer side, *2 acyl side, *3 side chain or, on linkers, in order; H or OH if unused. Where a SMILES comes first, the peptide text is derived from it. Bridges are numbered along the chain shown (N, C = ends). [ ]: non-standard residue; d: D form. The star is where a group is joined. hTyr(3S-OH,4S-OH,3'-OSO3H) = N[C@H](C(=O)O)[C@H](O)[C@@H](O)c1ccc(O)c(OS(=O)(=O)O)c1; Orn(4R-OH,5R-OH) = O=C([C@H](C[C@@H](O)[C@@H](O)N[*:3])N[*:1])[*:2]; Pro(3S-OH,4S-Me) = C[C@H]1CN[C@H](C(=O)O)[C@H]1O; X1 = CCCCCOc1ccc(-c2cc(-c3ccc(C(=O)*)cc3)no2)cc1; Gln(3R-OH) = NC(=O)C[C@@H](O)[C@H](N)C(=O)O; Hyp = O=C(O)[C@@H]1C[C@@H](O)CN1

Tests used:
Type in all cases: functional
[1] = system: Candida parapsilosis; assay: Antimicrobial activity against Candida parapsilosis by broth microdilution method; conditions: Lodderomyces parapsilosis
Method in brief: (§1)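 Clinical isolates from human patients, tested by broth microdilution using the AFST-EUCAST reference procedure for fermentative yeasts. The MIC was read per that reference method.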

[2] = system: Pichia kudriavzevii; assay: Antimicrobial activity against Candida krusei by broth microdilution method; method in brief: as §1
[3] = system: Clavispora lusitaniae; assay: Antimicrobial activity against Candida lusitaniae by broth microdilution method; method in brief: as §1
[4] = system: Diutina rugosa; assay: Antimicrobial activity against Candida rugosa by broth microdilution method; method in brief: as §1
[5] = system: Debaryomyces hansenii; assay: Antimicrobial activity against Candida famata by broth microdilution method; method in brief: as §1
[6] = system: [Candida] intermedia; assay: Antimicrobial activity against Candida intermedia by broth microdilution method; conditions: Sungouiella intermedia; method in brief: as §1
[7] = system: Magnusiomyces capitatus; assay: Antimicrobial activity against Dipodascus capitatus by broth microdilution method
[8] = system: Trichosporon asahii; assay: Antimicrobial activity against Trichosporon asahii by broth microdilution method
Method in brief: (§2)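 Nonfermentative yeast clinical isolates (Rhodotorula, Trichosporon) tested by broth microdilution. The EUCAST yeast recommendations were followed strictly, with one minor modification to improve growth. MIC was read as the endpoint.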

[9] = system: Rhodotorula mucilaginosa; assay: Antimicrobial activity against Rhodotorula mucilaginosa by broth microdilution method; method in brief: as §2
[10] = system: Trichosporon ovoides; assay: Antimicrobial activity against Trichosporon ovoides by broth microdilution method; method in brief: as §2
[11] = system: Trichosporon dermatis; assay: Antimicrobial activity against Trichosporon dermatis by broth microdilution method; conditions: Cutaneotrichosporon dermatis; method in brief: as §2
[12] = system: Naganishia albida; assay: Antimicrobial activity against Cryptococcus albidus by broth microdilution method
Method in brief: (§3)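 Clinical isolates of nonfermentative yeasts, tested by broth microdilution following EUCAST recommendations. The only change from that method was a minor modification to improve growth.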

[13] = system: Rhodotorula glutinis; assay: Antimicrobial activity against Rhodotorula glutinis by broth microdilution method; method in brief: as §2
[14] = system: Papiliotrema laurentii; assay: Antimicrobial activity against Cryptococcus laurentii by broth microdilution method; method in brief: as §3
[15] = system: Trichosporon; assay: Antimicrobial activity against Trichosporon spp. by broth microdilution method; method in brief: as §2
[16] = system: Aspergillus terreus; assay: Antimicrobial activity against Aspergillus terreus by broth microdilution method
Method in brief: (§4)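 Clinical mould isolates, tested by broth microdilution using the AFST-EUCAST reference method for filamentous fungi. For echinocandins, the endpoint was the minimum effective concentration: the lowest drug concentration giving aberrant hyphal growth, read with an inverted microscope.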

[17] = system: Aspergillus flavus; assay: Antimicrobial activity against Aspergillus flavus by broth microdilution method; method in brief: as §4
[18] = system: Aspergillus niger; assay: Antimicrobial activity against Aspergillus niger by broth microdilution method; method in brief: as §4
[19] = system: Aspergillus nidulans; assay: Antimicrobial activity against Aspergillus nidulans by broth microdilution method; method in brief: as §4
[20] = system: Aspergillus versicolor; assay: Antimicrobial activity against Aspergillus versicolor by broth microdilution method; method in brief: as §4
[21] = system: Aspergillus ustus; assay: Antimicrobial activity against Aspergillus ustus by broth microdilution method; method in brief: as §4
[22] = system: Fennellia nivea; assay: Antimicrobial activity against Aspergillus niveus by broth microdilution method; method in brief: as §4
[23] = system: Aspergillus; assay: Antimicrobial activity against Aspergillus spp. by broth microdilution method; method in brief: as §4
[24] = system: Fusarium solani; assay: Antimicrobial activity against Fusarium solani by broth microdilution method
Method in brief: (§5)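 Filamentous fungus clinical isolates tested by the AFST-EUCAST reference broth microdilution method for moulds. For echinocandins, the endpoint was the minimum effective concentration: the lowest drug concentration giving aberrant hyphal growth, read with an inverted microscope.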

[25] = system: Fusarium oxysporum; assay: Antimicrobial activity against Fusarium oxysporum by broth microdilution method; method in brief: as §4
[26] = system: Fusarium verticillioides; assay: Antimicrobial activity against Fusarium verticillioides by broth microdilution method; method in brief: as §5
[27] = system: Paecilomyces variotii; assay: Antimicrobial activity against Paecilomyces variotii by broth microdilution method; method in brief: as §5
[28] = system: Paecilomyces lilacinus; assay: Antimicrobial activity against Paecilomyces lilacinus by broth microdilution method; conditions: Purpureocillium lilacinum; method in brief: as §5
[29] = system: Scopulariopsis brevicaulis; assay: Antimicrobial activity against Scopulariopsis brevicaulis by broth microdilution method; method in brief: as §5
[30] = system: Fusarium equiseti; assay: Antimicrobial activity against Fusarium equiseti by broth microdilution method; method in brief: as §4
[31] = system: Fusarium reticulatum; assay: Antimicrobial activity against Fusarium reticulatum by broth microdilution method; method in brief: as §5
[32] = system: Coprinellus domesticus; assay: Antimicrobial activity against Hormographiella verticillata by broth microdilution method; method in brief: as §5
[33] = system: Neurospora sitophila; assay: Antimicrobial activity against Chrysonilia sitophila by broth microdilution method; method in brief: as §4
[34] = system: Scedosporium apiospermum; assay: Antimicrobial activity against Scedosporium apiospermum by broth microdilution method; method in brief: as §5
[35] = system: Alternaria alternata; assay: Antimicrobial activity against Alternaria alternata by broth microdilution method; method in brief: as §4
[36] = system: Lewia infectoria; assay: Antimicrobial activity against Alternaria infectoria by broth microdilution method; method in brief: as §4
[37] = system: Exophiala dermatitidis; assay: Antimicrobial activity against Exophiala dermatitidis by broth microdilution method
[38] = system: Aureobasidium pullulans; assay: Antimicrobial activity against Aureobasidium pullulans by broth microdilution method
[39] = system: Cladosporium; assay: Antimicrobial activity against Cladosporium spp. by broth microdilution method; method in brief: as §4
[40] = system: Lecythophora hoffmannii; assay: Antimicrobial activity against Lecythophora hoffmannii by broth microdilution method; conditions: Coniochaeta hoffmannii; method in brief: as §5
[41] = system: Mucor; assay: Antimicrobial activity against Mucor spp.by broth microdilution method; method in brief: as §5
[42] = system: Cunninghamella bertholletiae; assay: Antimicrobial activity against Cunninghamella bertholletiae by broth microdilution method; method in brief: as §4
[43] = Antimicrobial activity against Rhizopus microsporus by broth microdilution method; method in brief: as §5
[44] = system: Rhizomucor; assay: Antimicrobial activity against Rhizomucor spp.by broth microdilution method; method in brief: as §5
[45] = system: Saksenaea vasiformis; assay: Antimicrobial activity against Saksenaea vasiformis by broth microdilution method; method in brief: as §5
[46] = system: Beauveria bassiana; assay: Antimicrobial activity against Beauveria bassiana by broth microdilution method; method in brief: as §4

CCCCCOc1ccc(-c2cc(-c3ccc(C(=O)N[C@H]4C[C@@H](O)[C@@H](O)NC(=O)[C@@H]5[C@@H](O)[C@@H](C)CN5C(=O)[C@H]([C@H](O)CC(N)=O)NC(=O)[C@H]([C@H](O)[C@@H](O)c5ccc(O)c(OS(=O)(=O)O)c5)NC(=O)[C@@H]5C[C@@H](O)CN5C(=O)[C@H]([C@@H](C)O)NC4=O)cc3)no2)cc1 [MICAFUNGIN] (X1-[Orn(4R-OH,5R-OH)]T[Hyp][hTyr(3S-OH,4S-OH,3'-OSO3H)][Gln(3R-OH)][Pro(3S-OH,4S-Me)]; lactam 1-C)
MIC50 [1]: 0.5 µg/mL (≈ 0.394 µM) | MIC90 [1]: 1 µg/mL (≈ 0.787 µM) | MIC50 [2]: 0.03 µg/mL (≈ 0.0236 µM) | MIC90 [2]: 0.06 µg/mL (≈ 0.0472 µM) | MIC50 [3]: 0.03 µg/mL (≈ 0.0236 µM) | MIC90 [3]: 0.03 µg/mL (≈ 0.0236 µM) | MIC50 [4]: 0.03 µg/mL (≈ 0.0236 µM) | MIC90 [4]: 0.12 µg/mL (≈ 0.0945 µM) | MIC50 [5]: 0.03 µg/mL (≈ 0.0236 µM) | MIC90 [5]: 0.12 µg/mL (≈ 0.0945 µM) | MIC50 [6]: 0.03 µg/mL (≈ 0.0236 µM) | MIC90 [6]: 0.12 µg/mL (≈ 0.0945 µM) | MIC50 [7]: > 16 µg/mL | MIC90 [7]: > 16 µg/mL | MIC50 [8]: > 16 µg/mL | MIC90 [8]: > 16 µg/mL | MIC50 [9]: > 16 µg/mL | MIC90 [9]: > 16 µg/mL | MIC50 [10]: > 16 µg/mL | MIC90 [10]: > 16 µg/mL | MIC50 [11]: > 16 µg/mL | MIC90 [11]: > 16 µg/mL | MIC50 [12]: > 16 µg/mL | MIC90 [12]: > 16 µg/mL | MIC50 [13]: > 16 µg/mL | MIC90 [13]: > 16 µg/mL | MIC50 [14]: > 16 µg/mL | MIC90 [14]: > 16 µg/mL | MIC50 [15]: > 16 µg/mL | MIC90 [15]: > 16 µg/mL | MIC50 [16]: 0.03 µg/mL (≈ 0.0236 µM) | MIC90 [16]: 0.03 µg/mL (≈ 0.0236 µM) | MIC50 [17]: > 16 µg/mL | MIC90 [17]: > 16 µg/mL | MIC50 [18]: 0.03 µg/mL (≈ 0.0236 µM) | MIC90 [18]: 0.06 µg/mL (≈ 0.0472 µM) | MIC50 [19]: 0.03 µg/mL (≈ 0.0236 µM) | MIC90 [19]: > 16 µg/mL | MIC50 [20]: 0.03 µg/mL (≈ 0.0236 µM) | MIC90 [20]: 0.06 µg/mL (≈ 0.0472 µM) | MIC50 [21]: 0.06 µg/mL (≈ 0.0472 µM) | MIC90 [21]: 0.25 µg/mL (≈ 0.197 µM) | MIC50 [22]: 0.06 µg/mL (≈ 0.0472 µM) | MIC90 [22]: 0.25 µg/mL (≈ 0.197 µM) | MIC50 [23]: 0.06 µg/mL (≈ 0.0472 µM) | MIC90 [23]: 0.25 µg/mL (≈ 0.197 µM) | MIC50 [24]: > 16 µg/mL | MIC90 [24]: > 16 µg/mL | MIC50 [25]: > 16 µg/mL | MIC90 [25]: > 16 µg/mL | MIC50 [26]: > 16 µg/mL | MIC90 [26]: > 16 µg/mL | MIC50 [27]: 0.03 µg/mL (≈ 0.0236 µM) | MIC90 [27]: 0.03 µg/mL (≈ 0.0236 µM) | MIC50 [28]: > 16 µg/mL | MIC90 [28]: > 16 µg/mL | MIC50 [29]: > 16 µg/mL | MIC90 [29]: > 16 µg/mL | MIC50 [30]: > 16 µg/mL | MIC90 [30]: > 16 µg/mL | MIC50 [31]: > 16 µg/mL | MIC90 [31]: > 16 µg/mL | MIC50 [32]: > 16 µg/mL | MIC90 [32]: > 16 µg/mL | MIC50 [33]: > 16 µg/mL | MIC90 [33]: > 16 µg/mL | MIC50 [34]: 0.03 µg/mL (≈ 0.0236 µM) | MIC90 [34]: > 16 µg/mL | MIC50 [35]: 0.25 µg/mL (≈ 0.197 µM) | MIC90 [35]: > 16 µg/mL | MIC50 [36]: > 16 µg/mL | MIC90 [36]: > 16 µg/mL | MIC50 [37]: 0.03 µg/mL (≈ 0.0236 µM) | MIC90 [37]: 0.06 µg/mL (≈ 0.0472 µM) | MIC50 [38]: 0.03 µg/mL (≈ 0.0236 µM) | MIC90 [38]: 0.06 µg/mL (≈ 0.0472 µM) | MIC50 [39]: 0.03 µg/mL (≈ 0.0236 µM) | MIC90 [39]: 0.06 µg/mL (≈ 0.0472 µM) | MIC50 [40]: 0.03 µg/mL (≈ 0.0236 µM) | MIC90 [40]: 0.06 µg/mL (≈ 0.0472 µM) | MIC50 [41]: > 16 µg/mL | MIC90 [41]: > 16 µg/mL | MIC50 [42]: > 16 µg/mL | MIC90 [42]: > 16 µg/mL | MIC50 [43]: > 16 µg/mL | MIC90 [43]: > 16 µg/mL | MIC50 [44]: > 16 µg/mL | MIC90 [44]: > 16 µg/mL | MIC50 [45]: > 16 µg/mL | MIC90 [45]: > 16 µg/mL | MIC50 [46]: > 16 µg/mL | MIC90 [46]: > 16 µg/mL
